# Assay outcomes: PubChem, several laboratories
# Hits are enriched below; roughly 3.4% of the tested compounds scored in any of these assays.
# UCH37 inh: inhibitors of human UCH37 deubiquitinase, primary screen, biochemical, Ub-AMC cleavage, fluorescence; Ubiquitin carboxyl-terminal hydrolase isozyme L5 (Homo sapiens), Q9Y5K5; purified proteasome/UCH37; inhibition, % (test concentration not listed); 330,000 compounds, 0.33% hits; AID 588478, 2011;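 active = mean inhibition over replicate wells above about 20%, limit read from the data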;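 also: 0% = compound-free wells with enzyme and 100% = wells lacking proteasome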
#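 Assay system: Proteasome-bound UCH37. Buffer or medium: pH 7.4 Tris-HCl (50 mM) with ovalbumin, ATP-MgCl2, DTT. Incubation: 30 min preincubation with enzyme, 25 min cleavage at room temperature. Measured by: fluorescence, ex 355 nm, em 460 nm. Read-out basis: percent inhibition. Control set: wells without proteasome as full block, compound-free enzyme plus substrate as uninhibited.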
# PolyA inh: polyadenylation inhibitors in yeast reporter cells, primary screen, luminescence, S. cerevisiae | 300,000 compounds, 0.02% hits | S. cerevisiae SKY197-pL101 polyadenylation reporter, beta-gal luminescence; efflux-impaired pdr1/pdr3 knockout yeast; score 100 = 6 SD above DMSO | AID 1875, 2009 | activity score, % at 12 µM;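 active = lowest replicate activity score at least 50, where 100 means six control SD above control mean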;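 also: yeast exposed to compound for 9 h at 30 °C; higher score means more reporter readthrough which indicates perturbed polyadenylation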
# A3G deaminase: APOBEC3G DNA deaminase inhibitors, primary screen, biochemical, fluorescence, single-stranded DNA substrate, uHTS; 330,000 compounds, 0.28% hits; inhibition, % at 20 µM; DNA dC->dU-editing enzyme APOBEC-3G (Homo sapiens), Q9HC16; AID 493012, 2011; recombinant A3G, ssDNA deamination FAM/TAMRA fluorescence;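 active = inhibition of at least 40% at 20 µM, with no more than 30% in the related APOBEC3A deaminase screen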;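 also: plate controls were DMSO wells with A3G for no effect and wells lacking A3G enzyme for full effect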
# Arrestin-AP2 inh: inhibitors of beta-arrestin/AP2 binding, primary screen, biochemical, GPCR trafficking, flow cytometry; beta-arrestin 1 C-terminal peptide binding to AP2 beta2-adaptin appendage (human); FITC-arrestin peptide / GST-AP2 beads; AP2 beta2 appendage carries R879A mutation; inhibition, % at 10 µM; 340,000 compounds, 0.31% hits;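 active = inhibition above a set limit, near 3 SD of compounds lacking own fluorescence, cut at about 54% in these data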;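 also: plate controls were DMSO wells for no effect and 5 µM unlabelled arrestin peptide for full effect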
#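 System: GST-AP2 R879A bound to glutathione beads, E. coli-expressed. Also added: 50 nM FITC-arrestin peptide. Schedule: compound with beads 12 min RT, then probe 1 h RT. Signal: bead flow cytometry, FITC channel. Read-out basis: percent response.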
# A3A deaminase: APOBEC3A ssDNA deaminase inhibitors, primary screen, selectivity assay for APOBEC3G inhibitor project, biochemical, FAM/TAMRA oligo cleavage fluorescence | recombinant A3A, FAM/TAMRA ssDNA deamination fluorescence | 330,000 compounds, 0.41% hits | inhibition, % at 20 µM | DNA dC->dU-editing enzyme APOBEC-3A (Homo sapiens), P31941 | AID 493011, 2011;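 active = at least 40% inhibition at 20 µM here, with at most 30% in a related deaminase screen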;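 also: plate controls were A3A with DMSO for no effect and wells lacking A3A enzyme for full effect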
# AHR activator: AHR activators, primary screen, cell-based, luminescence, luciferase reporter, human; AHR-responsive luciferase reporter cells; activation, % at 5 µM; 320,000 compounds, 2.5% hits; in the data active = activation above about 47%;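 also: 0% = vehicle wells and 100% = reference agonist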
# Target sequence (P35869 whole entry, looked up): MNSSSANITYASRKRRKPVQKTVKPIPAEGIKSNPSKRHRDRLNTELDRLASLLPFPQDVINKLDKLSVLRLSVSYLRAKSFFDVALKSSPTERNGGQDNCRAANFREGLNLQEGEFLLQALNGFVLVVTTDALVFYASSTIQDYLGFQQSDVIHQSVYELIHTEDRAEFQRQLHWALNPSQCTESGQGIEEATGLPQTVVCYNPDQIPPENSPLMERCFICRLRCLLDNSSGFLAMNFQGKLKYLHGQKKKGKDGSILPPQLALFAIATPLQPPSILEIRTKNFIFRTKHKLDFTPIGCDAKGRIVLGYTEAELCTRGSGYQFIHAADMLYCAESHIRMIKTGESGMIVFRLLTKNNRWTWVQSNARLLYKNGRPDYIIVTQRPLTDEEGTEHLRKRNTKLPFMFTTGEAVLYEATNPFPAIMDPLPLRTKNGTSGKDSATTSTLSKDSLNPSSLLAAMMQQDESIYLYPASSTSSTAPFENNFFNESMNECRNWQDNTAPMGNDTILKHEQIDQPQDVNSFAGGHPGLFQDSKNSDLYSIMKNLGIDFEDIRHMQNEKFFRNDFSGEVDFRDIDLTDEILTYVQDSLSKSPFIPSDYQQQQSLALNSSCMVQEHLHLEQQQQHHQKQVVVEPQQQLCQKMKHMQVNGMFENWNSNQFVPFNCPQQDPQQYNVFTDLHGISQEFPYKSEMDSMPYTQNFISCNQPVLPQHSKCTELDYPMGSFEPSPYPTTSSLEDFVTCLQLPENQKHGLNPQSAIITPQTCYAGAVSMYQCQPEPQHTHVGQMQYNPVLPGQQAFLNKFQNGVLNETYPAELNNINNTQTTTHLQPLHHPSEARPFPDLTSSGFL
# AHR act cf: AHR activators, confirmation, cell-based, luminescence, luciferase reporter, human; shares compounds with AHR activator; 2,300 compounds, 87% hits; activation, % at 9 µM; AID 2845, 2010; human cells, AHR-responsive luciferase reporter; in the data active = activation above about 49%;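 also: HepG2 hepatoma cells carrying a DRE-driven firefly luciferase reporter; 0% = vehicle wells and 100% = reference agonist wells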
# PXR act counter: human PXR activators, counter-screen for AHR activator project, cell-based, luciferase luminescence; cell-based PXR reporter; 2,300 compounds, 88% hits; activation, % at 11.6 µM; shares compounds with AHR activator; in the data active = activation above about 11%;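 also: human hepatoma DPX-2 cells expressing full-length human PXR; 0% = DMSO and 100% = reference agonist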
# The depositor's hits bear a star; / = no result given.
SMILES,UCH37 inh,PolyA inh,A3G deaminase,Arrestin-AP2 inh,A3A deaminase,AHR activator,AHR act cf,PXR act counter
Nc1ccc(C(=O)c2cccs2)cc1,/,9.5,-6.0,-10.4,0.2,8.9,/,/
NS(=O)(=O)c1ccc(NC2=CC(=O)C(=O)c3ccccc32)cc1,/,9.7,-4.3,4.5,-6.9,114.3*,19.8,5.0
NS(=O)(=O)c1ccc(NN=C/C=C/c2ccccc2[N+](=O)[O-])cc1,4.9,/,/,/,/,/,/,/
O=C(NN=C/C=C/c1ccccc1)c1ccncc1,3.4,/,/,/,/,/,/,/
Cc1ccc(C=NNC(=O)c2ccccn2)o1,10.6,/,/,/,/,/,/,/
Cc1ccc2nsnc2c1NC(=S)NC(=O)c1ccco1,3.7,-13.6,-7.3,19.7,-8.4,97.1*,111.0*,15.4*
CCCn1c(Nc2nc3ccccc3n2C)nc2ccccc21,-11.9,13.0,-9.6,-9.0,-5.0,3.1,/,/
O=C(NCc1ccccn1)c1ccc2ccccc2n1,4.2,1.1,-6.6,0.7,-1.6,91.4*,86.3*,16.2*
COc1ccccc1NC(=O)c1ccc([N+](=O)[O-])cc1[N+](=O)[O-],3.5,-5.1,-0.5,5.3,-5.7,104.2*,93.5*,28.5*
Cc1ccc(NC(=O)c2nsc(Cl)c2Cl)cc1,-8.7,7.4,-5.5,10.8,-5.5,69.0*,/,/
CCc1ccc(/C=N/NC(=O)c2c[nH]c3ccccc23)s1,/,4.1,-3.0,1.1,-0.9,85.3*,38.8,42.3*
O=C(N/N=C\c1ccc(Cl)cc1)c1sccc1-n1cccc1,/,3.2,-8.9,28.6,-0.2,96.5*,123.5*,23.6*
COC(=O)N/N=C1/C/C(=N\NC(=O)OC)c2ccccc21,/,-26.9,-5.2,1.8,-1.5,115.2*,113.1*,9.3
N#Cc1c2ccc([N+](=O)[O-])cc2[n+]([O-])n1-c1ccccc1,/,/,-9.9,10.2,-3.6,200.0*,252.6*,19.3*
O=C(/C=C/c1ccc(S(=O)(=O)N2CCOCC2)cc1)Nc1ccc(F)c(F)c1F,5.8,/,-4.5,-1.6,2.7,-0.2,/,/
COC(=O)c1ccccc1NC(=O)Cn1ccnc1,-2.1,-2.6,-1.9,12.2,-1.2,103.7*,83.9*,/
Cc1cc(C)cc(Nc2nc(-c3ccc(S(=O)(=O)N4CCCC4)cc3)cs2)c1,-82.9,-0.6,-5.7,9.3,-2.2,12.1,/,/
CCN(CC)c1ccc(C=NN2CCN(Cc3ccccc3Cl)CC2)c(O)c1,5.5,/,/,/,/,/,/,/
CN1CCN(C=Nc2c(C#N)cnn2-c2ccccc2)CC1,3.6,/,/,/,/,/,/,/
COc1cc(N)ccc1NC(=O)c1cc2ccccc2o1,2.8,-17.1,1.4,4.0,-5.7,107.1*,140.7*,12.5*
O=C(NC(=S)Nc1ccccc1O)c1ccccc1Cl,1.7,-9.1,0.1,51.3,-0.1,89.0*,127.5*,20.9*
Cc1cccc(NC(=S)Nc2cccc(C(F)(F)F)c2)n1,2.4,-18.4,-6.5,1.8,-0.6,103.7*,125.5*,22.5*
N#Cc1ccc(NC(=O)c2nc(-c3ccccc3)n(-c3ccccc3)n2)cc1,3.5,8.7,8.2,0.7,6.2,-1.5,/,/
CCCCNC(=O)CCCCC(=O)NN=Cc1ccccc1Cl,-0.3,/,/,/,/,/,/,/
Cc1ccc(NC(=O)c2ccc(Cl)nc2)cc1,-0.2,-10.1,-1.1,-4.3,5.3,20.0,/,/
SMILES,UCH37 inh,PolyA inh,A3G deaminase,Arrestin-AP2 inh,A3A deaminase,AHR activator,AHR act cf,PXR act counter
COc1ccc(C(=O)O/N=C(\N)c2ccc(Cl)cc2)cc1,-0.6,-20.8,-2.9,29.9,-1.7,-2.7,/,/
O=C1c2ccccc2C(=O)N1CCC1=CCCCC1,2.0,-24.3,3.3,-6.9,3.9,103.2*,120.8*,17.0*
O=C(O)c1ccccc1C(=O)NCCc1ccc(Cl)cc1,-0.3,5.3,-4.4,8.0,-2.0,96.6*,63.7*,10.5*
CC(=O)C(=NNc1ccccc1)Sc1nnc(CCc2ccccc2)n1-c1ccccc1,7.2,/,/,/,/,/,/,/
COc1ccc(C)cc1Nc1nc(-c2c[nH]c3ccccc23)cs1,-7.3,0.4,33.7,5.5,-0.5,89.3*,64.0*,16.6*
Cc1ccc(NC(=O)c2oc3ccccc3c2C)nc1,1.0,0.7,-6.3,3.9,-1.9,139.5*,140.5*,14.0*
CCOc1ccc(S(=O)(=O)N2CCCCC2)cc1NC(=O)c1ccccc1,/,/,/,-4.9,/,/,/,/
COc1ccc(OC)c2sc(NC(=O)C3=COCCO3)nc12,-68.6,8.6,1.6,-11.5,0.2,97.9*,88.2*,6.0
CC(=NNC(=O)c1ccccc1O)c1ccc(Br)s1,14.9,/,/,/,/,/,/,/
COc1ccc(-c2[nH]c(-c3cc(OC)c4c(c3)OCO4)nc2-c2ccccc2)cc1,-120.3,-1.5,0.2,-4.1,-0.4,107.2*,54.0*,56.9*
O=C1c2ccccc2C(=O)c2c1cccc2N1CCCC1,7.7,-8.9,/,40.6,/,14.8,/,/
CC(C)C(=O)NN=Cc1ccc(OCc2ccccc2)cc1,4.4,/,/,/,/,/,/,/
CC(=NNC(=O)c1ccccc1C)c1cccc([N+](=O)[O-])c1,1.9,/,/,/,/,/,/,/
Cc1ccc(C(=O)NN=Cc2cccnc2)s1,0.9,/,/,/,/,/,/,/
COc1ccccc1C(=O)Nc1ccc2c(c1)CN(Cc1cnc(C)s1)CC2,3.3,7.2,-5.2,-1.2,-1.0,112.9*,55.7*,12.8*
O=C(CN1CCS(=O)(=O)CC1)NN=Cc1cccc(C(F)(F)F)c1,2.9,/,/,/,/,/,/,/
CCCOc1ccccc1-c1nc2c([nH]1)c(=O)[nH]c(=O)n2C,-94.7,7.0,2.2,4.6,1.4,137.1*,79.0*,34.3*
